ChEMBL document CHEMBL1147931, “3-(3,4,5-Trimethoxyphenyl)-1-oxo-2-propene: a novel pharmacophore displaying potent multidrug resistance reversal and selective cytotoxicity” (Bioorg Med Chem, 2007)
Calls of active or inactive are those of the source. The rule behind the calls is not given here.

Assays:
HSC-3 = experiment: Cytotoxicity against HSC3 cells; format: functional; settings: Homo sapiens
In short: (§1)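 Adherent cells pre-cultured 24 h in DMEM with 10% […] FBS, humidified 5% CO2, then exposed to a range of compound concentrations. Cells washed once with PBS, incubated 4 h in fresh medium with MTT, lysed in DMSO, viable cells read at 540 nm. CC50 from dose-response curves, average of two independent determinations.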

HSC-4 = experiment: Cytotoxicity against HSC4 cells; format: functional; settings: Homo sapiens; in short: as §1
HSC-2 [1] = experiment: Cytotoxicity against HSC2 cells; format: functional; settings: Homo sapiens; in short: as §1
HL-60 [2] = experiment: Cytotoxicity against human HL60 cells; format: functional
In short: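 HL-60 cells grown in RPMI1640 plus 10% FBS in humidified 5% CO2, exposed to a range of compound concentrations. Viable cells counted by trypan blue exclusion. CC50 from dose-response curves, average of two independent determinations.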

[3] = Cytotoxicity against HGF cells; format: cell-based; settings: human; in short: as §1
[4] = Cytotoxicity against HPLF cells; format: cell-based; settings: human; in short: as §1
[5] = Cytotoxicity against HPC cells; format: cell-based; settings: human; in short: as §1
HL-60 [6] = experiment: Effect on apoptosis in human HL60 cells assessed as increase in caspase 8 activation above 8 uM after 4 hrs; format: functional, cell-based
HL-60 [7] = experiment: Effect on apoptosis in human HL60 cells assessed as increase in caspase 9 activation above 8 uM after 4 hrs; format: functional, cell-based
HSC-2 [8] = experiment: Effect on apoptosis in HSC2 cells assessed as increase in caspase 3 activation at 8 uM after 4 hrs; format: functional, cell-based; settings: Homo sapiens
In short: (§2)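 HSC-2 cells (2×10^6) grown in DMEM with 10% FBS in humidified 5% CO2, incubated 4 h with 4, 8, 16 or 32 µM compound; actinomycin D 1 µg/mL as positive control. Lysate (200 µg protein) incubated 2 h at 37 °C with DEVD-pNA (caspase-3), IETD-pNA (caspase-8) or LEHD-pNA (caspase-9); released pNA read at 405 nm. Mean of 2–3 experiments.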

HSC-2 [9] = experiment: Effect on apoptosis in HSC2 cells assessed as increase in caspase 9 activation at 32 uM after 4 hrs; format: functional, cell-based; settings: Homo sapiens; in short: as §2
HL-60 [10] = experiment: Effect on apoptosis in human HL60 cells assessed as increase in caspase 3 activation above 8 uM after 4 hrs; format: functional, cell-based
HL-60 [11] = experiment: Effect on apoptosis in human HL60 cells assessed as increase in caspase 3 activation at 4 uM after 4 hrs; format: functional, cell-based
HSC-2 [12] = experiment: Effect on apoptosis in HSC2 cells assessed as increase in caspase 3 activation at 32 uM after 4 hrs; format: functional, cell-based; settings: Homo sapiens; in short: as §2
HSC-2 [13] = experiment: Effect on apoptosis in HSC2 cells assessed as increase in caspase 8 activation at 32 uM after 4 hrs; format: functional, cell-based; settings: Homo sapiens; in short: as §2

Row | SMILES | CC50 (HSC-3) | CC50 (HSC-4) | CC50 (HSC-2 [1]) | CC50 (HL-60 [2]) | CC50 [3] | CC50 [4] | CC50 [5] | Activity (HL-60 [6]) | Activity (HL-60 [7]) | Activity (HSC-2 [8]) | Activity (HSC-2 [9]) | Activity (HL-60 [10]) | Activity (HL-60 [11]) | Activity (HSC-2 [12]) | Activity (HSC-2 [13])
1 | COc1cc(/C=C2\CCCCCC2=O)cc(OC)c1OC | 200 µM | 269 µM | 214 µM | 31 µM | 262 µM | 291 µM | 277 µM | – | – | – | – | – | – | – | –
2 | COc1cc(/C=C2\CCCC/C(=C\c3cc(OC)c(OC)c(OC)c3)C2=O)cc(OC)c1OC | 132 µM | 67 µM | 113 µM | 46 µM | 229 µM | 250 µM | 276 µM | – | – | – | – | – | – | – | –
3 | N[C@@H](Cc1ccc(N(CCCl)CCCl)cc1)C(=O)O [MELPHALAN] | 115 µM | 81 µM | 35 µM | 6 µM | > 200 µM | > 200 µM | > 200 µM | – | – | – | – | – | – | – | –
4 | COc1ccc(/C=C/C(=O)/C=C/c2ccc([N+](=O)[O-])cc2)cc1 | 16 µM | 12 µM | 6.3 µM | 25 µM | 81 µM | 193 µM | 141 µM | – | – | – | – | – | – | – | –
5 | COc1cc(/C=C2\CC/C(=C\c3cc(OC)c(OC)c(OC)c3)C2=O)cc(OC)c1OC | 89 µM | 58 µM | 19 µM | 21 µM | 240 µM | 281 µM | 247 µM | – | – | – | – | – | – | – | –
6 | COc1cc(/C=C/C(=O)/C=C/c2ccc([N+](=O)[O-])cc2)cc(OC)c1OC | 5.7 µM | 3.8 µM | < 3.1 µM | 6.4 µM | 16 µM | 106 µM | 94 µM | Active | Active | Active | Active | Active | – | – | –
7 | COc1cc(/C=C/C(C)=O)cc(OC)c1OC | 72 µM | 41 µM | 55 µM | 47 µM | 159 µM | 263 µM | 188 µM | – | – | – | – | – | – | – | –
8 | COc1ccc(/C=C2\CCC/C(=C\c3ccc([N+](=O)[O-])cc3)C2=O)cc1 | – | > 400 µM | – | – | – | – | – | – | – | – | – | – | – | – | –
9 | COc1cc(/C=C2\CCC/C(=C\c3cc(OC)c(OC)c(OC)c3)C2=O)cc(OC)c1OC | 62 µM | 36 µM | 34 µM | 46 µM | 335 µM | 388 µM | 285 µM | – | – | – | – | – | – | – | –
10 | COc1cc(/C=C2\CCC/C(=C\c3ccc([N+](=O)[O-])cc3)C2=O)cc(OC)c1OC | – | 1.5 µM | – | – | – | – | – | – | – | – | inactive | – | Active | Active | Active
11 | COc1cc(/C=C2\CCCC/C(=C\c3ccc([N+](=O)[O-])cc3)C2=O)cc(OC)c1OC | 279 µM | 100 µM | 116 µM | 266 µM | 256 µM | 370 µM | 198 µM | – | – | – | – | – | – | – | –
